Data on three compounds can be found in ChEMBL document CHEMBL1143833, “Concentration-dependent synergy and antagonism within a triple antifungal drug combination against Aspergillus species: analysis by a new response surface model” (Antimicrob Agents Chemother, 2007).

Values after ≈ are worked out from the molar mass of the structure shown.

What all share (assay type): functional, organism-based
The test system of one test is Aspergillus flavus. The test is described as follows: Antifungal activity against Aspergillus flavus by broth microdilution method. The method, boiled down: (§1)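 RPMI 1640 with L-glutamine, no bicarbonate, buffered to pH 7.0 with 0.165 M MOPS. Conidial inoculum added to thawed plates. Incubated 48 h at 37°C, 95% humidity, plates unstacked. MIC taken as the lowest concentration with no visible growth. Growth also read at OD405 against conidium-free backgrounds, expressed as % of drug-free control. Run three times on separate days.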

Another test has as its system Aspergillus fumigatus. The test is described as follows: Antifungal activity against Aspergillus fumigatus by broth microdilution method. Put shortly: as §1
The subject of the next test is Aspergillus terreus. The test is described as follows: Antifungal activity against Aspergillus terreus by broth microdilution method. The conditions noted are these: for EC50: pooled result: one value given for 3 cell lines, strains, targets or settings. The method, boiled down:
as §1

For `C[C@@H]1[C@H](O)[C@@H](C)/C=C/C=C/C=C/C=C/C=C/C=C/C=C/[C@H](O[C@@H]2O[C@H](C)[C@@H](O)[C@H](N)[C@@H]2O)C[C@@H]2O[C@](O)(C[C@@H](O)C[C@@H](O)[C@H](O)CC[C@@H](O)C[C@@H](O)CC(=O)O[C@H]1C)C[C@H](O)[C@H]2C(=O)O` [AMPHOTERICIN B], the minimum inhibitory concentration (MIC) with Aspergillus flavus, against Aspergillus fumigatus and with Aspergillus terreus was 0.5 µg/mL (≈ 0.541 µM) each time. Further, in the test on Aspergillus terreus, the EC50 turned out to be 0.44 µg/mL (≈ 0.476 µM).

For the compound `CC[C@H](C)C[C@H](C)CCCCCCCCC(=O)N[C@H]1C[C@@H](O)[C@@H](NCCN)NC(=O)[C@@H]2[C@@H](O)CCN2C(=O)[C@H]([C@H](O)CCN)NC(=O)[C@H]([C@H](O)[C@@H](O)c2ccc(O)cc2)NC(=O)[C@@H]2C[C@@H](O)CN2C(=O)[C@H]([C@@H](C)O)NC1=O` [CASPOFUNGIN], the MIC in the test with Aspergillus flavus, in the test with Aspergillus fumigatus and in the test with Aspergillus terreus was above 128 µg/mL in each case. The compound further returned an EC50 in the test with Aspergillus terreus of 95.5 µg/mL (≈ 87.4 µM).

Turning to `C[C@@H](c1ncncc1F)[C@](O)(Cn1cncn1)c1ccc(F)cc1F` [VORICONAZOLE], the MIC in the test with Aspergillus flavus, against Aspergillus fumigatus and against Aspergillus terreus was 0.25 µg/mL (≈ 0.716 µM) throughout. In the test on Aspergillus terreus, a half-maximal effect (EC50) was put at 0.23 µg/mL (≈ 0.658 µM).
